Experimental data gathered from unrelated publications.
Each line is one published result; the experiments were not run side by side.
Target: Vascular endothelial growth factor receptor 2 (KDR, Homo sapiens, UniProt P35968)

SMILES	test	conditions	quantity	value
N#Cc1ccc(Nc2ccc3[nH]c(=O)[nH]c3c2)c(Cl)c1	cell-free assay, competition with immobilised ligand	1 µM	remaining binding	99%
COc1ccc(NC(=O)c2c(Nc3ccccc3)sc(C(=O)NN=Cc3ccc(Cl)cc3)c2NC(C)=O)cc1	enzyme activity, inhibitor	100 µM	remaining activity	60.6%
CN(C)C1CCN(CC#Cc2nn(C3CCCC3)c3nc(NCc4ccccc4)ncc23)C1 (stereo not drawn)	enzyme activity, inhibitor, FRET	10 µM	inhibition	56%
COc1cc2c(N3CCN(C(=O)Nc4ccc(OC(C)C)cc4)CC3)ncnc2cc1OCCCN1CCCCC1	cell-free assay	0.5 µM	remaining signal	106%
CNC(=O)c1cc2c(Oc3ccc(NC(=O)C4(C(=O)Nc5ccc(F)cc5)CC4)cc3)ccnc2cc1OC	enzyme activity, inhibitor, radiometric	1 µM	inhibition	82%
O=C(CSc1nc2nccnc2c(=O)n1CCc1ccccc1)Nc1nccs1	enzyme activity, inhibitor	10 µM	inhibition	10%
CCCCN(CCCC)C(=O)CN1C[C@H](c2cc(OC)c3c(c2)OCO3)[C@@H](C(=O)O)[C@@H]1CC(C)(C)CCC	cell-free assay, competition with immobilised ligand	1 µM	remaining binding	88.7%
CC/C(=N\NC(=O)NCc1cccc(O)c1)c1ccc(O)c(C)c1O	enzyme activity, inhibitor	0.1 µM	inhibition	2.7%
Cc1sc(C(=O)NC2COC2)cc1-n1cc(NC(=O)Nc2c(F)cccc2Cl)cn1	enzyme activity, inhibitor	10 µM	remaining activity	88.2%
COc1ccc(-c2cnc3c(-c4ccsc4)cnn3c2)cc1	cell-free assay	0.5 µM	remaining signal	79.8%
Cc1[nH]c(/C=C2\C(=O)Nc3ccc(F)cc32)c(C)c1C(=O)N[C@H]1CCN(C(=O)N(C)C)C1	enzyme activity, inhibitor	1 µM	remaining activity	9%
CC(C)c1ccc(NC(=O)c2cccs2)c(-c2nc3ccccc3[nH]c2=O)c1	enzyme activity, inhibitor	1 µM	activity vs control	25%
CN(C)c1ncnc(-c2ccc3nc(Nc4cc(CN5CCN(C(=O)CC(F)(F)F)CC5)ccn4)[nH]c3c2)c1Cl	cell-free assay, competition with immobilised ligand	1 µM	remaining binding	74%
COc1ccc(NC(=O)c2c(Nc3ccccc3)sc(C#N)c2NC(=O)CNc2ccc(Cl)cc2)cc1	enzyme activity, inhibitor	10 nM	remaining activity	98%
CCS(=O)(=O)c1cc2cc(C[C@@](O)(CC(C)(C)c3ccc(F)cc3C(N)=O)C(F)(F)F)[nH]c2cn1	cell-free assay, competition with immobilised ligand	1 µM	remaining binding	92%
COc1ccc(NC(=O)c2c(Nc3ccccc3)sc(C(=O)NN=Cc3ccc(OC)c(O)c3)c2NC(C)=O)cc1	enzyme activity, inhibitor	0.1 µM	remaining activity	83.2%
CS(=O)(=O)NCC[C@H](NC(=O)c1cncc2c1cnn2-c1ccc(F)cc1)c1ccnc(S(C)(=O)=O)c1	cell-free assay, competition with immobilised ligand	1 µM	remaining binding	100%
CNc1cccc2cc(C(=O)Nc3ccc(C(=O)O)cc3)c(=O)[nH]c12	enzyme activity, inhibitor	10 µM	inhibition	4.8%
COc1ccc(NC(=O)c2c(Nc3ccccc3)sc(C#N)c2NC(=O)CNc2ccc(Br)cc2)cc1	enzyme activity, inhibitor	1 µM	remaining activity	51.3%
O=C1Cc2c([nH]c3ccc(Br)cc23)-c2ccccc2N1	cell-free assay	0.5 µM	remaining signal	98.1%
CCOc1cc(-c2nncn2C)ccc1Nc1ncc2cc(C)nc(NCC(C)(C)C)c2n1	enzyme activity, inhibitor, FRET	1 µM	inhibition	< 15%
CCCS(=O)(=O)Nc1ccc(F)c(C(=O)c2c[nH]c3ncc(-c4ccc(Cl)cc4)cc23)c1F	enzyme activity, inhibitor	1 µM	inhibition	< 20%
COc1ccc(NC(=O)c2c(Nc3ccccc3)sc(C#N)c2NC(=O)CNc2ccc([N+](=O)[O-])cc2)cc1	enzyme activity, inhibitor	10 µM	remaining activity	71.8%
C[C@H](c1cccc(C#N)c1)n1cc(Cl)cc(C(N)=O)c1=N	cell-free assay, competition with immobilised ligand	1 µM	remaining binding	88%
COc1cc2ncnc(Nc3ccc(Oc4ccccc4)cc3C)c2cc1OC	enzyme activity, inhibitor	1 µM	inhibition	14%
O=C1NC(=O)c2cc(Nc3ccc(F)cc3)c(Nc3ccc(F)cc3)cc21	cell-free assay	0.5 µM	remaining signal	97.9%
COc1cc(-c2cn(C3CCc4ccccc4N(CC(F)(F)F)C3=O)nn2)ccc1-n1ccc(C)n1 (stereo not drawn)	cell-free assay, competition with immobilised ligand	1 µM	remaining binding	79%
N#CCCc1ccc2c(c1)-c1[nH]c3ccc([N+](=O)[O-])cc3c1CC(=O)N2	cell-free assay	0.5 µM	remaining signal	75.5%
Cc1c(NC(=O)c2cc(C(N)=O)nc3cc(F)ccc23)c(C(F)(F)F)nn1Cc1ccc(C(C)(C)C)cc1	cell-free assay, competition with immobilised ligand	1 µM	remaining binding	100%
COc1ccc(NC(=O)c2c(Nc3ccccc3)sc(C(=O)NN=Cc3cc(OC)c(OC)c(OC)c3)c2NC(C)=O)cc1	enzyme activity, inhibitor	10 µM	remaining activity	71.1%
